Results on 7 compounds are retold here after ChEMBL document CHEMBL3414498, “Design and synthesis of 3-(3-((9H-carbazol-4-yl)oxy)-2-hydroxypropyl)-2-phenylquinazolin-4(3H)-one derivatives to induce ACE inhibitory activity” (Eur J Med Chem, 2015).

Active and inactive are the calls of the source. The calls are words filed in the database; no cut-off is given here.

Experiment [1] concerns the target Angiotensin-converting enzyme (Homo sapiens) (UniProt P12821). As to the kind of experiment: Inhibition of ACE (unknown origin) at 1 uM using synthetic peptide hippuryl-histidyl-leucine substrate by high-throughput colorimetric screening method. In short, it runs like this: (§1)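 ACE activity was followed by the release of hippuric acid from the substrate hippuryl-histidyl-leucine. The released hippuric acid was converted to a yellow product with pyridine and benzene sulfonyl chloride, and the colour was read colorimetrically as absorbance. Each condition was run in triplicate and averaged, with lisinopril as the reference standard.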

For experiment [2] the target is unchanged. As to the kind of experiment: Inhibition of ACE (unknown origin) at 1 uM using synthetic peptide hippuryl-histidyl-leucine substrate by high-throughput colorimetric screening method relative to lisinopril.
For experiment [3] the target is unchanged. As to the kind of experiment: Inhibition of ACE (unknown origin) at 0.5 uM to 10 uM uM using synthetic peptide hippuryl-histidyl-leucine substrate by high-throughput colorimetric screening method. In short, it runs like this:
as §1

Angiotensin-converting enzyme (Homo sapiens), sequence (P12821 whole entry): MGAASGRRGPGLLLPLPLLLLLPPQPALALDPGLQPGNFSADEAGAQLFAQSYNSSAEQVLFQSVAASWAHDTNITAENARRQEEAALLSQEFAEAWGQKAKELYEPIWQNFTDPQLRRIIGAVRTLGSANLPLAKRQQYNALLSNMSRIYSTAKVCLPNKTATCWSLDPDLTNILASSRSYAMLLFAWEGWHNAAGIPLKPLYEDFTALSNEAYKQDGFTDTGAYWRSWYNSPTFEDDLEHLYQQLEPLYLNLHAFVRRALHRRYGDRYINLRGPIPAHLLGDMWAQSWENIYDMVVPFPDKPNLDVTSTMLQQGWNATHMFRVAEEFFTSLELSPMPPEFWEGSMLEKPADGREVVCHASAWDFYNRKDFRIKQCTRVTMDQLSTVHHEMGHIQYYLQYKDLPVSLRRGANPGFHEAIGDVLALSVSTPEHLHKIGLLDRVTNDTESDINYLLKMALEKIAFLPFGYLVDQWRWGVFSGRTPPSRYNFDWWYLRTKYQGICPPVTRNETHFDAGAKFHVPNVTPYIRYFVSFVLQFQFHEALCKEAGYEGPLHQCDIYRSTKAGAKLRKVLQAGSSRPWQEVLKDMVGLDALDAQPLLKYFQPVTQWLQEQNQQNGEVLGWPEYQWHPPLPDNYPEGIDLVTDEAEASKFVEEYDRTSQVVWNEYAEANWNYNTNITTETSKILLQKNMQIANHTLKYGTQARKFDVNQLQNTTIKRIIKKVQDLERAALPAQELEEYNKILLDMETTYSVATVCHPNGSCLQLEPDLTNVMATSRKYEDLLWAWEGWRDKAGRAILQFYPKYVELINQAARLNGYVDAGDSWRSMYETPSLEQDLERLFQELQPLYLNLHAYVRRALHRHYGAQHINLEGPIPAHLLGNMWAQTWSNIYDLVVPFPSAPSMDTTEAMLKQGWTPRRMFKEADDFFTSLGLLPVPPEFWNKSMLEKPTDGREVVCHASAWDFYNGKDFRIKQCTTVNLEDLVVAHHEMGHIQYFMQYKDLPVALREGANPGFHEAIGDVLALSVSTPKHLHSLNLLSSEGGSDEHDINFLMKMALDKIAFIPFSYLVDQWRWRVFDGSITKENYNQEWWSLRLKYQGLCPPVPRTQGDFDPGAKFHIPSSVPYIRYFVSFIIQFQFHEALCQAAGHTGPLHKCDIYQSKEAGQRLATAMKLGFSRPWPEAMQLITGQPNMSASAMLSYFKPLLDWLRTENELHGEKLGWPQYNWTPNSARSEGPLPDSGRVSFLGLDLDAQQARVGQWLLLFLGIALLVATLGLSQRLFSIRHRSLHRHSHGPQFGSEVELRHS

For `O=c1c2ccccc2nc(C(F)(F)F)n1CC(O)COc1cccc2[nH]c3ccccc3c12` (stereo not drawn), the inhibition is more than 75% in experiment [1] and 82.9% in experiment [2]. In addition, in experiment [3], the inhibition entry was “Active”. Take `O=c1c2ccccc2nc(-c2ccc([N+](=O)[O-])cc2)n1CC(O)COc1cccc2[nH]c3ccccc3c12` (stereo not drawn): the inhibition in experiment [1] amounted to 17%.

For `Cc1nc2ccccc2c(=O)n1CC(O)COc1cccc2[nH]c3ccccc3c12` (stereo not drawn), in experiment [1], the inhibition amounted to 17%. With `Cc1ccc(-c2nc3ccccc3c(=O)n2CC(O)COc2cccc3[nH]c4ccccc4c23)cc1` (stereo not drawn), the inhibition is more than 75% in experiment [1] and 100% in experiment [2]. The inhibition entry in experiment [3] is “Active”. Regarding `O=c1c2ccccc2nc(-c2ccccc2)n1CC(O)COc1cccc2[nH]c3ccccc3c12` (stereo not drawn), the inhibition in experiment [1] was more than 75%; in experiment [2] it was 100%. Moreover, the inhibition entry in experiment [3] was “Active”. In turn, `O=c1c2ccccc2nc(-c2ccc(Cl)cc2Cl)n1CC(O)COc1cccc2[nH]c3ccccc3c12` (stereo not drawn) came in with an inhibition in experiment [1] of 17%.

With `O=c1c2ccccc2nc(-c2ccc(F)cc2)n1CC(O)COc1cccc2[nH]c3ccccc3c12` (stereo not drawn), the inhibition in experiment [1] worked out at 17%.
